Here are results for four compounds from ChEMBL document CHEMBL1687727, “Distinct mode of interaction of a novel ketolide antibiotic that displays enhanced antimicrobial activity” (Antimicrob Agents Chemother, 2009).

Usually MIC stands for the lowest concentration that inhibits growth of the organism. A high value points to a need for much substance. The term pKd denotes −log10 of the Kd, conventionally taken in molar units. A lower pKd goes with a large Kd.

Assay [1] concerns Escherichia coli. Briefly: Antimicrobial activity against Escherichia coli TA531 harboring 23S rRNA A2058G mutant after 15 hrs. To be noted: TA531, 15 h. The format is functional. The essentials:
(§1)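 E. coli TA531 lacking chromosomal rrn alleles and carrying plasmid-borne wild-type, A2058G or U2609C 23S rRNA. Grown overnight in LB with 100 μg/ml ampicillin, diluted and regrown. MIC was the lowest concentration arresting culture growth.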

In assay [2] the test system is Escherichia coli. Briefly: Antimicrobial activity against chromosomal rrn allele deficient-Escherichia coli TA531 after 15 hrs. The assay is classed as functional. To be noted: TA531, 15 h. The essentials:
as §1

Assay [3] deals with Escherichia coli. Briefly: Antimicrobial activity against Escherichia coli TA531 harboring 23S rRNA U2609C mutant after 15 hrs. As to conditions: TA531, 15 h. The assay is classed as functional. Summed up: as §1
Assay [4] concerns Escherichia coli K-12. Briefly: Binding affinity to Escherichia coli K-12 70S ribosome Pi complex assessed as inhibition of AcPhe-puromycin synthesis at 5 uM after 2 mins by liquid scintillation counting.
The target in assay [5] is T1, Bacterial 70S ribosome (Bacteria) (UniProt P0A7V0+P60723+P0AG67+P0A7R5+P0A7R9+P0A7S3+P0A7S9+P0AG59+P0ADZ4+P0A7T3+P0AG63+P0A7T7+P0A7U3+P0A7U7+P68679+P0A7V3+P0A7V8+P0A7W1+P02358+P02359+P0A7W7+P0A7X3+P0A7J3+P0A7J7+P0AA10+P0ADY3+P02413+P0ADY7+P0AG44+P0C018+P0A7K6+P0A7L0+P0A7L3+P0AG48+P61175+P0ADZ0+P60624+P68919+P0A7L8+P0A7M2+P0A7M6+P60422+P0AG51+P0A7N1+P0A7M9+P0A7N4+P0A7N9+P0A7P5+P0A7Q1+Q2EEQ2+P0A7Q6+P60438+P62399+P0AG55+P0A7K2). Briefly: Inhibition of tRNA binding to Escherichia coli K-12 70S ribosome.

For assay [6], the target named is T1, Bacterial 70S ribosome (Bacteria). Briefly: Inhibition of poly(A)-dependent synthesis of poly(Lys) using Escherichia coli K-12 70S ribosome at 20 uM after 1 hr by liquid scintillation counting. Summed up:
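Poly(A)-programmed tight-coupled 70S ribosomes (0.5 μM) were preincubated 10 min at 37°C with antibiotic in buffer A. The mix held [3H]lysine (3 nmol, 500 dpm/pmol), bulk E. coli tRNA, 3 mM ATP, 1.5 mM GTP, 5 mM acetyl phosphate and S-100 fraction. Incubated 1 h at 37°C, followed by hot TCA (with 0.25% sodium wolframate) precipitation onto glass fiber filters and scintillation counting.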

Another assay deals with Bacterial 70S ribosome. Kind of assay: Displacement of [14C]-erythromycin from Escherichia coli K-12 70S ribosome after 10 mins by competitive binding assay. Summed up: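 Tight-coupled 70S ribosomes (0.20 μM final) in buffer A (20 mM HEPES-KOH pH 7.6, 4.5 mM Mg acetate, 150 mM NH4 acetate, polyamines). [14C]-erythromycin held constant at 0.6 μM (150 dpm/pmol) with increasing unlabeled competitor, 10 min at 37°C. Mixture was diluted in cold buffer and filtered through cellulose nitrate, which was washed twice and counted. KD was derived from a competition binding equation.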
In general terms: In a radioligand displacement assay an active substance lowers the binding of a labelled ligand.

In assay [7] the test system is Nucleic Acid. Kind of assay: Binding affinity to Escherichia coli K-12 70S ribosome 23S rRNA assessed as protection against DMS-induced modification of 23S rRNA […] by primer extension analysis. The assay is classed as nucleic-acid assay.
The test system of assay [8] is Escherichia coli K-12. Kind of assay: Inhibition of poly(U)-dependent synthesis of poly(Phe) using Escherichia coli K-12 70S ribosome A2058 mutant at 50 uM after 1 hr by liquid scintillation counting.
Assay [9] has as its target T1, Bacterial 70S ribosome (Bacteria). Briefly: Inhibition of Ptase activity of Escherichia coli K-12 70S ribosome.
For assay [10], the system named is Nucleic Acid. Kind of assay: Binding affinity to Escherichia coli K-12 70S ribosome 23S rRNA A2062 mutant assessed as protection against DMS-induced modification of 23S rRNA domain II at nucleotides A752 and by primer extension analysis. The assay is classed as nucleic-acid assay.
Assay [11] relates to Escherichia coli K-12. Kind of assay: Binding affinity to Escherichia coli K-12 Pi complex of 70S ribosome Pi complex U2609C mutant assessed as blockade of tylosin-induced inhibition of AcPhe-puromycin synthesis at 10 uM after 2 mins by liquid scintillation counting. Summed up: (§2)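 Pi complexes were formed on ribosomes carrying the A2058G or U2609C mutation (Ac[3H]Phe-tRNA at the P-site of MF-mRNA-programmed 70S; buffer A). Complexes were pre-exposed to antibiotic (final 10 μM) at 37°C for 2 min, then tylosin was added (final 5 μM). They were then reacted with 1 mM puromycin at 37°C for 2 min to measure AcPhe-puromycin formation.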

For assay [12], the system named is Escherichia coli K-12. Kind of assay: Inhibition of poly(U)-dependent synthesis of poly(Phe) using Escherichia coli K-12 70S ribosome U2609C mutant at 50 uM after 1 hr by liquid scintillation counting.
Assay [13] addresses T1, Bacterial 70S ribosome (Bacteria). Kind of assay: Inhibition of Escherichia coli K-12 70S ribosome dependent elongation factor G-dependent translocation.
Assay [14] deals with Escherichia coli K-12. Kind of assay: Binding affinity to Escherichia coli K-12 70S ribosome Pi complex assessed as dissociation rate constant at 2 uM.
The test system of assay [15] is Escherichia coli K-12. Briefly: Binding affinity to Escherichia coli K-12 Pi complex of 70S ribosome Pi complex A2058G mutant assessed as blockade of tylosin-induced inhibition of AcPhe-puromycin synthesis at 10 uM after 2 mins by liquid scintillation counting. Summed up: as §2
The test system of assay [16] is Nucleic Acid. Kind of assay: Binding affinity to Escherichia coli K-12 70S ribosome 23S rRNA assessed as protection against CMCT-induced modification of 23S rRNA […] by primer extension analysis. The assay is classed as nucleic-acid assay.
Assay [17] has as its system Nucleic Acid. Briefly: Binding affinity to Escherichia coli K-12 70S ribosome 23S rRNA U2609C mutant assessed as protection against DMS-induced modification of 23S rRNA domain V at nucleotides A2058 and A2059 by primer extension analysis.
The subject of assay [18] is Escherichia coli K-12. Briefly: Binding affinity to Escherichia coli K-12 70S ribosome Pi complex assessed as inhibition of AcPhe-puromycin synthesis at 10 uM after 2 mins by liquid scintillation counting. Summed up: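 Pi complex: Ac[3H]Phe-tRNA bound at the P-site of MF-mRNA-programmed 70S ribosomes (0.3 μM ribosomes, 2.0 μM mRNA, 0.5 μM tRNA; buffer A, pH 7.6, 4.5 mM Mg2+; 37°C 15 min), free of unbound donor. Reacted with 1 mM puromycin at 37°C for 2 min, with or without 10 μM antibiotic. Duplicates.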

For assay [19], the target named is T1, Bacterial 70S ribosome (Bacteria). Briefly: Inhibition of poly(U)-dependent synthesis of poly(Phe) using Escherichia coli K-12 70S ribosome at 20 uM after 30 mins by liquid scintillation counting.
Assay [20] deals with Nucleic Acid. Kind of assay: Binding affinity to Escherichia coli K-12 70S ribosome 23S rRNA A2062 mutant assessed as enhancement of DMS-induced modification of 23S rRNA domain V at nucleotides A2062 by primer extension analysis. The format is nucleic-acid assay.
The subject of assay [21] is Nucleic Acid. Briefly: Binding affinity to Escherichia coli K-12 70S ribosome 23S rRNA assessed as enhancement of DMS-induced modification of 23S rRNA domain II at nucleotides A752 by primer extension analysis. The assay is classed as nucleic-acid assay. The essentials: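 70S ribosomes (50 pmol) activated 5 min at 37°C in 20 mM HEPES/KOH pH 7.8, 20 mM MgCl2, 300 mM KCl. Antibiotic added in the same buffer for 10 min at 37°C, then cooled on ice. DMS modification followed, then SDS/EDTA buffer, phenol/chloroform extraction and ethanol precipitation of rRNA. Repeated up to four times.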

pKd: −log10 of the molar value. In brackets after ≈: the same amount, converted by molar mass. Activity calls are given as the source filed them. The calls are words filed in the database; no cut-off is given here. A value given as a limit tells only on which side of the number the result lay.

Regarding `CC[C@H]1OC(=O)[C@H](C)C(=O)[C@H](C)[C@@H](O[C@@H]2O[C@H](C)C[C@H](N(C)C)[C@H]2O)[C@](C)(OC)C[C@@H](C)C(=O)[C@H](C)[C@H]2N(CCCCn3cnc(-c4cccnc4)c3)C(=O)O[C@]12C` [TELITHROMYCIN], the MIC in the assay on Escherichia coli [1] was over 150 µg/mL; with Escherichia coli [2], 16 µg/mL (≈ 19.7 µM); with Escherichia coli [3], 64 µg/mL (≈ 78.8 µM).
Regarding `CC[C@H]1OC(=O)C[C@@H](O)[C@H](C)[C@@H](O[C@@H]2O[C@H](C)[C@@H](O[C@H]3C[C@@](C)(O)[C@@H](O)[C@H](C)O3)[C@H](N(C)C)[C@H]2O)[C@@H](CC=O)C[C@@H](C)C(=O)/C=C/C(C)=C/[C@@H]1CO[C@@H]1O[C@H](C)[C@@H](O)[C@@H](OC)[C@H]1OC`, the outcome in the assay with Escherichia coli K-12 [4] was Active.
Regarding `C[C@H]1C(=O)O[C@H](CCNC(=O)Cc2cccc(-c3ccco3)c2)[C@@]2(C)OC(=O)N[C@@H]2[C@@H](C)C(=O)[C@H](C)C[C@@](C)(O)[C@H](O[C@@H]2O[C@H](C)C[C@H](N(C)C)C2O)[C@@H](C)C1=O` (stereo partly specified) [KOSAN-1325], the inhibition entry (in assay [5]; in the assay with Escherichia coli K-12 [8]; in assay [9]; in assay [13]; in the assay on Escherichia coli K-12 [18]; in [19]) was “inactive” throughout. Further, the inhibition result (in [6]; in the assay on Escherichia coli K-12 [12]) was “Active” in each case. On Bacterial 70S ribosome, this compound had a pKd of 8.12. Besides, the result with Nucleic Acid [7], in the assay on Nucleic Acid [10], in the assay with Escherichia coli K-12 [11], in the assay on Escherichia coli K-12 [15], with Nucleic Acid [16] and in the assay on Nucleic Acid [17] was Active. Further, the outcome with Nucleic Acid [20] was Active. In the assay on Escherichia coli K-12 [14], the Kdiss came to 5e-05 s⁻¹. Moreover, the MIC was over 250 µg/mL against Escherichia coli [1], 8 µg/mL (≈ 10 µM) in the assay on Escherichia coli [2] and 8 µg/mL (≈ 10 µM) against Escherichia coli [3].
For `CC[C@H]1OC(=O)[C@H](C)[C@@H](O[C@H]2C[C@@](C)(OC)[C@@H](O)[C@H](C)O2)[C@H](C)[C@@H](O[C@@H]2O[C@H](C)C[C@H](N(C)C)[C@H]2O)[C@](C)(O)C[C@@H](C)C(=O)[C@H](C)[C@@H](O)[C@]1(C)O` [ERYTHROMYCIN], the result in the assay with Nucleic Acid [21], in the assay on Escherichia coli K-12 [11] and with Nucleic Acid [17] was Active. For the same compound, the inhibition result in assay [6] was “Active”. On Bacterial 70S ribosome, this compound showed a pKd of 7.82. For the same compound, the outcome in the assay on Nucleic Acid [7], in the assay with Nucleic Acid [16] and in the assay with Escherichia coli K-12 [18] was inactive. The results for the MIC in the assay with Escherichia coli [1], against Escherichia coli [2] and in the assay on Escherichia coli [3] were over 500 µg/mL, 128 µg/mL (≈ 174 µM) and 128 µg/mL (≈ 174 µM), respectively. The inhibition entry in [19] is “inactive”.
